Reference: ChEMBL document CHEMBL3351467, “Ligand-free Pd-catalyzed C-N cross-coupling/cyclization strategy: an unprecedented access to 1-thienyl pyrroloquinoxalines for the new approach towards apoptosis” (Eur J Med Chem, 2014)
Calls of active or inactive are those of the source. The rule behind the calls is not given here.

Assays:
Danio rerio [1] = species: Danio rerio; assay: Toxicity in Zebrafish embryo assessed as induction of changes in fins region at 1 uM; format: organism-based; settings: in vivo
How it was run: (§1)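 Embryos at 1 dpf dechorionated with 0.5 mg/ml pronase E and washed in E3. Exposed 6 per well to compound serially diluted in E3 with a final 0.1% DMSO, at 28.5 °C until 5 dpf. Embryos then washed, anaesthetised with 0.008% tricaine and scored blind for body shape, somites, notochord, tail, intestine, fins, brain, jaws, heart, liver and swim bladder. Phenobarbital (3 mM) served as positive control.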

Danio rerio [2] = species: Danio rerio; assay: Teratogenicity in Zebrafish embryo assessed as live embryo level at 1 uM incubated at 28.5 degC until 5 days post fertilization; format: ADME, organism-based; settings: in vivo, 120 h; how it was run: as §1
Danio rerio [3] = species: Danio rerio; assay: Teratogenicity in Zebrafish embryo assessed as induction of morphological deformities at lower jaw at 1 uM incubated at 28.5 degC until 5 days post fertilization; format: organism-based; settings: in vivo, 120 h; how it was run: as §1
Danio rerio [4] = species: Danio rerio; assay: Teratogenicity in Zebrafish embryo incubated at 28.5 degC until 5 days post fertilization; format: ADME, organism-based; settings: in vivo, 120 h; how it was run: as §1
Danio rerio [5] = species: Danio rerio; assay: Toxicity in Zebrafish embryo assessed as induction of changes in heart region at 1 uM; format: organism-based; settings: in vivo; how it was run: as §1
Danio rerio [6] = species: Danio rerio; assay: Induction of apoptosis in Zebrafish embryo incubated for 24 to 48 hrs by acridine orange based fluorescence microscopy; format: functional, organism-based
How it was run: (§2)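 Embryos dechorionated by hand at 24 hpf, 6 per well in two sets, in 0.1% DMSO. Compound added from serially diluted working stocks, kept at 28 °C for 24 h and 48 h. Washed three times in E3, stained 30 min with acridine orange ([…]) in E3, rinsed twice, then examined for apoptosis.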

Danio rerio [7] = species: Danio rerio; assay: Teratogenicity in Zebrafish embryo assessed as induction of morphological deformities at 3 uM incubated at 28.5 degC until 5 days post fertilization; format: organism-based; settings: in vivo, 120 h; how it was run: as §1
Danio rerio [8] = species: Danio rerio; assay: Hepatotoxicity in Zebrafish embryo at 1 uM incubated at 28 degC until 7 days post fertilization; format: organism-based; settings: in vivo, 168 h
How it was run: (§3)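 Larvae at 4 dpf exposed in 24-well plates, 6 per well in 0.1% DMSO, to final 1, 3, 10 and 30 concentrations, incubated at 28 °C until 7 dpf. Washed in E3 and anaesthetised with tricaine. Images scored for liver size, liver degeneration and yolk sac retention as percentages. Amiodarone served as positive control.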

Danio rerio [9] = species: Danio rerio; assay: Induction of cell death in Zebrafish embryo at 10 to 30 uM incubated for 24 to 48 hrs by acridine orange based fluorescence microscopy; format: functional, organism-based; how it was run: as §2
[10] = Teratogenicity in Zebrafish embryo assessed as live embryo level at 3 uM incubated at 28.5 degC until 5 days post fertilization; format: ADME, organism-based, Danio rerio; settings: zebrafish embryos, read-out: Activity
How it was run: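 Zebrafish embryos collected at 1 dpf, staged, dechorionated with 0.5 mg/ml pronase E and washed in E3 medium. Compound serially diluted in E3 with 0.1% DMSO final. Six embryos per well, exposed at 28.5 °C until 5 dpf, then washed, anaesthetised with 0.008% tricaine and scored for morphology (body shape, somites, notochord, tail, intestine, fins, brain, jaws, heart, liver, swim bladder). Blinded; phenobarbital 3 mM positive control.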

Danio rerio [11] = species: Danio rerio; assay: Toxicity in Zebrafish embryo at 1 to 30 uM; format: organism-based; settings: in vivo; how it was run: as §1
Danio rerio [12] = species: Danio rerio; assay: Toxicity in Zebrafish embryo assessed as induction of changes in swim bladder region at 1 uM; format: organism-based; settings: in vivo; how it was run: as §1
Danio rerio [13] = species: Danio rerio; assay: Hepatotoxicity in Zebrafish embryo assessed as induction of embryo mortality at 10 to 30 uM incubated at 28 degC until 7 days post fertilization; format: organism-based; settings: in vivo, 168 h
How it was run: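 Zebrafish embryos at 4 dpf, six per well in 0.1% DMSO, exposed to final compound concentrations of 1, 3, 10 and 30 at 28 °C until 7 dpf. Embryos then washed in E3 medium, anaesthetised with tricaine and imaged; liver size, liver degeneration and yolk sac retention quantified as percentages. Amiodarone served as positive control; evaluation blinded.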

Danio rerio [14] = species: Danio rerio; assay: Toxicity in Zebrafish embryo assessed as induction of changes in notochords at 1 uM; format: organism-based, Notochord; settings: in vivo; how it was run: as §1
Danio rerio [15] = species: Danio rerio; assay: Toxicity in Zebrafish embryo assessed as induction of changes in tail region at 1 uM; format: organism-based; settings: in vivo; how it was run: as §1
Danio rerio [16] = species: Danio rerio; assay: Hepatotoxicity in Zebrafish embryo at 3 uM incubated at 28 degC until 7 days post fertilization; format: organism-based; settings: in vivo, 168 h; how it was run: as §3
Danio rerio [17] = species: Danio rerio; assay: Toxicity in Zebrafish embryo assessed as induction of changes in lower jaw region at 1 uM; format: organism-based; settings: in vivo; how it was run: as §1
Danio rerio [18] = species: Danio rerio; assay: Induction of apoptosis in Zebrafish embryo up to 3 uM incubated for 24 to 48 hrs by acridine orange based fluorescence microscopy; format: functional, organism-based; how it was run: as §2
Danio rerio [19] = species: Danio rerio; assay: Toxicity in Zebrafish embryo assessed as induction of changes in liver region at 1 uM; format: organism-based; settings: in vivo; how it was run: as §1
[20] = Therapeutic index, ratio of NOAEL in Zebrafish embryos to apoptotic EC50 in Zebrafish embryos; format: organism-based, Danio rerio; settings: read-out: TI
[21] = target: 3',5'-cyclic-AMP phosphodiesterase 4B (Homo sapiens) (UniProt Q07343); assay: Inhibition of recombinant His-tagged PDE4B1 (unknown origin) expressed in Sf9 cells at 30 uM pre-incubated for 15 mins before cAMP substrate addition by luminescence assay
Sequence of 3',5'-cyclic-AMP phosphodiesterase 4B (Homo sapiens) (Q07343 whole entry): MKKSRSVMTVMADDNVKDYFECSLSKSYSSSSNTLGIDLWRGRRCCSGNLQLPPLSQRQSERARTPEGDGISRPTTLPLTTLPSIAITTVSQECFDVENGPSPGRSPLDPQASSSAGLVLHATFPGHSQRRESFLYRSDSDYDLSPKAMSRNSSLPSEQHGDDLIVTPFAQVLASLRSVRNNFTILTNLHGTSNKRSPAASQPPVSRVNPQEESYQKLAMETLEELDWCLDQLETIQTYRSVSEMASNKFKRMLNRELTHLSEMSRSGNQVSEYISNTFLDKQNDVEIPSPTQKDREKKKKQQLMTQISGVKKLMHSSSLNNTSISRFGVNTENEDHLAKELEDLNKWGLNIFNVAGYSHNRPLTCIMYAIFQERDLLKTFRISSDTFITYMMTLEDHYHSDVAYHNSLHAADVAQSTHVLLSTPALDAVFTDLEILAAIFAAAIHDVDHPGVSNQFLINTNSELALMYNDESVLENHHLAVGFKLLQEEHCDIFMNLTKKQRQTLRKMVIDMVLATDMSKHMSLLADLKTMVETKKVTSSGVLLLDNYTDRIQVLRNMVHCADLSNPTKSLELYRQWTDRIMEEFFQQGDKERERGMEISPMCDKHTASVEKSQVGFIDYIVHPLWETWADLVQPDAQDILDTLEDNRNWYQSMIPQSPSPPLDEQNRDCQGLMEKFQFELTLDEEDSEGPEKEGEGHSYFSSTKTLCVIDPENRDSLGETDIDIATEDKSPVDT
How it was run: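 PDE4B1 purified in house (10 ng) pre-incubated 15 min with compound or DMSO vehicle. cAMP substrate ([…]) added for 1 h, then reaction stopped and detection reagent applied 10 min in the dark. Luminescence (RLU) read. % inhibition = (RLU vehicle − RLU inhibitor)/RLU vehicle × 100.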

Danio rerio [22] = species: Danio rerio; assay: Toxicity in Zebrafish embryo assessed as induction of changes in body shape at 1 uM; format: organism-based; settings: in vivo; how it was run: as §1
Danio rerio [23] = species: Danio rerio; assay: Teratogenicity in Zebrafish embryo at 10 to 30 uM incubated at 28.5 degC until 5 days post fertilization; format: ADME, organism-based; settings: in vivo, 120 h; how it was run: as §1
Danio rerio [24] = species: Danio rerio; assay: Toxicity in Zebrafish embryo assessed as induction of changes in intestine region at 1 uM; format: organism-based; settings: in vivo; how it was run: as §1
Danio rerio [25] = species: Danio rerio; assay: Toxicity in Zebrafish embryo assessed as induction of changes in somites at 1 uM; format: organism-based; settings: in vivo; how it was run: as §1
Danio rerio [26] = species: Danio rerio; assay: Teratogenicity in Zebrafish embryo assessed as induction of morphological deformities at swim bladder at 1 uM incubated at 28.5 degC until 5 days post fertilization; format: toxicity, organism-based; settings: in vivo, 120 h; how it was run: as §1
Danio rerio [27] = species: Danio rerio; assay: Toxicity in Zebrafish embryo assessed as induction of changes in brain region at 1 uM; format: organism-based; settings: in vivo; how it was run: as §1
Danio rerio [28] = species: Danio rerio; assay: Toxicity in Zebrafish embryo assessed as induction of changes in upper jaw region at 1 uM; format: organism-based; settings: in vivo; how it was run: as §1
Danio rerio [29] = species: Danio rerio; assay: Hepatotoxicity in Zebrafish embryo at 28 degC until 7 days post fertilization; format: organism-based; settings: in vivo, 168 h; how it was run: as §3
Danio rerio [30] = species: Danio rerio; assay: Hepatotoxicity in Zebrafish embryo at 10 to 30 uM incubated at 28 degC until 7 days post fertilization; format: organism-based; settings: in vivo, 168 h; how it was run: as §3
Danio rerio [31] = species: Danio rerio; assay: Induction of apoptosis in Zebrafish embryo at 1 to 10 uM incubated for 24 to 48 hrs by acridine orange based fluorescence microscopy; format: functional, organism-based; how it was run: as §2
Danio rerio [32] = species: Danio rerio; assay: Hepatotoxicity in Zebrafish embryo at 1 to 3 uM incubated at 28 degC until 7 days post fertilization; format: organism-based; settings: in vivo, 168 h; how it was run: as §3

Row | SMILES | Activity (Danio rerio [1]) | Activity (Danio rerio [3]) | NOAEL (Danio rerio [4]) | Activity (Danio rerio [5]) | EC50 (Danio rerio [6]) | MTC (Danio rerio [11]) | NOAEL (Danio rerio [11]) | Activity (Danio rerio [12]) | Activity (Danio rerio [14]) | Activity (Danio rerio [15]) | Activity (Danio rerio [17]) | Activity (Danio rerio [19]) | selectivity ratio [20] | inhibition [21] | Activity (Danio rerio [22]) | Activity (Danio rerio [24]) | Activity (Danio rerio [25]) | Activity (Danio rerio [27]) | Activity (Danio rerio [28]) | also measured
1 | CCOC(=O)c1c(-n2c(-c3ccccc3)cc3nccnc32)sc2c1CCC2 | Non-toxic | Toxic | 1 µM | Non-toxic | 1.73 µM | 1 µM | < 1 µM | Toxic | Non-toxic | Non-toxic | Toxic | Toxic | 0.577 | 62% | Non-toxic | Non-toxic | Toxic | Non-toxic | Non-toxic | Activity (Danio rerio [2]): Non-toxic; Activity (Danio rerio [7]): Toxic; Activity (Danio rerio [8]): Non-toxic; Activity (Danio rerio [9]): Active; survival at 120 h, 3 µM [10]: 50%; LD (Danio rerio [11]): 10 µM; Activity (Danio rerio [13]): Toxic; Activity (Danio rerio [16]): Toxic; Activity (Danio rerio [18]): Active; Activity (Danio rerio [23]): Toxic; Activity (Danio rerio [26]): Toxic
2 | CCOC(=O)c1ccsc1-n1c(-c2ccccc2)cc2nc3ccccc3nc21 | Non-toxic | Non-toxic | 1 µM | Non-toxic | 3.22 µM | 1 µM | < 1 µM | Toxic | Non-toxic | Non-toxic | Toxic | Toxic | 0.31 | 85% | Non-toxic | Toxic | Toxic | Toxic | Toxic | NOAEL (Danio rerio [29]): 3 µM; Activity (Danio rerio [30]): Toxic; Activity (Danio rerio [31]): Active; Activity (Danio rerio [32]): Non-toxic
